In brackets after ≈: the same amount, converted by molar mass.
Tests used:
Format in all cases: functional
[1] = test system: Helicobacter pylori; assay: Minimal concentration needed to inhibit 90% of Helicobacter pylori strain
How it was run: (§1)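 Agar dilution MICs on 20 clinical H. pylori strains, two metronidazole resistant, in Columbia agar with horse serum and yeast extract. DMSO solutions diluted twofold serially in agar. Inocula at 0.5 McFarland in Wilkins Chalgren broth, incubated 37 C for 72 h, 10% CO2, microaerobic. MIC50/MIC90 taken as the lowest concentration inhibiting 50% or 90% of strains.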

[2] = test system: Helicobacter pylori; assay: Inhibitory activity was determined against 102R strain of Helicobacter pylori
[3] = test system: Helicobacter pylori; assay: Minimal concentration needed to inhibit Helicobacter pylori strain
[4] = test system: Helicobacter pylori; assay: Minimal concentration needed to inhibit 50% of Helicobacter pylori strain; how it was run: as §1
[5] = test system: Helicobacter pylori; assay: Inhibitory activity was determined against NCTC-11637 strain of Helicobacter pylori
[6] = test system: Helicobacter pylori; assay: Minimal concentration needed to inhibitH. pylori strain

Row | MIC90 [1] [µg/mL] | MIC [2] [µg/mL] | MIC [3] [µg/mL] | MIC50 [4] [µg/mL] | MIC [5] [µg/mL] | MIC [6] [µg/mL] | SMILES
1 | 16 (≈ 30.1 µM) | 8 (≈ 15 µM) | 0.25 (≈ 0.47 µM) | 8 (≈ 15 µM) | 16 (≈ 30.1 µM) | – | N#C/N=[N+](\[O-])c1ccc(C(=O)NCC/N=C(\NC#N)NCCCOc2cccc(CN3CCCCC3)c2)cc1
2 | 4 (≈ 7.15 µM) | 8 (≈ 14.3 µM) | – | 2 (≈ 3.57 µM) | 4 (≈ 7.15 µM) | 0.25 (≈ 0.447 µM) | N#C/N=[N+](\[O-])c1ccc(C(=O)NCCCC/N=C(\NC#N)NCCCOc2cccc(CN3CCCCC3)c2)cc1
3 | 2 (≈ 3.4 µM) | 2 (≈ 3.4 µM) | – | 1 (≈ 1.7 µM) | 1 (≈ 1.7 µM) | 0.25 (≈ 0.425 µM) | N#C/N=[N+](\[O-])c1ccc(C(=O)NCCCCCC/N=C(\NC#N)NCCCOc2cccc(CN3CCCCC3)c2)cc1
4 | 0.031 (≈ 0.162 µM) | 0.031 (≈ 0.162 µM) | – | 0.016 (≈ 0.0837 µM) | 0.0078 (≈ 0.0408 µM) | < 0.0039 | N#C/N=[N+](\[O-])c1ccc(C(=O)O)cc1

Row | SMILES | MIC90 [1] [µg/mL] | MIC [2] [µg/mL] | MIC [3] [µg/mL] | MIC50 [4] [µg/mL] | MIC [5] [µg/mL] | MIC [6] [µg/mL]
5 | Cc1ncc([N+](=O)[O-])n1CCO [METRONIDAZOLE] | 8 (≈ 46.7 µM) | 8 (≈ 46.7 µM) | – | 0.25 (≈ 1.46 µM) | 16 (≈ 93.5 µM) | 0.031 (≈ 0.181 µM)

From ChEMBL document CHEMBL1134174, “Anti-Helicobacter pylori agents endowed with H2-antagonist properties” (2001)
